RBBP9 inhibitor: human RBBP9 hydrolase inhibition; AID 1515; inhibition, % at 7.94 µM; O75884; recombinant RBBP9, FP-Rh probe fluorescence polarization; actives 0.2% (n = 220,000);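 active = inhibition above the campaign mean of all tested compounds plus 3 SD, cut at about 14% in these data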;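 note: plate controls were DMSO wells with RBBP9 for no effect and wells lacking RBBP9 protein for full effect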
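Test system: recombinant human RBBP9. Quantity: 2.5 µM RBBP9 dispensing solution, before mixing. Detection: FP readout at 525/598 nm. Reagent: Serine-hydrolase probe FP-Rh, 375 nM pre-mixing. Measure: % inhibition. Control set: DMSO-treated enzyme wells and wells lacking RBBP9. Buffer or medium: Tris-NaCl-Pluronic buffer, pH 8.0. Times: preincubation 30 min plus labeling 45 min at 25 °C.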
PAFAH1B2 FP inh: PAFAH1B2 (human) inhibition. recombinant PAFAH1B2, FP-rhodamine activity probe, fluorescence polarization. inhibition, % at 3.39 µM. actives 1.2% (n = 340,000). AID 492953. P68402;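 active = inhibition above the mean of all tested compounds plus 3 SD, cut at about 24% in these data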;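 note: 0% = enzyme with DMSO and 100% = wells lacking PAFAH1B2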
Target sequence (P68402 whole entry, looked up): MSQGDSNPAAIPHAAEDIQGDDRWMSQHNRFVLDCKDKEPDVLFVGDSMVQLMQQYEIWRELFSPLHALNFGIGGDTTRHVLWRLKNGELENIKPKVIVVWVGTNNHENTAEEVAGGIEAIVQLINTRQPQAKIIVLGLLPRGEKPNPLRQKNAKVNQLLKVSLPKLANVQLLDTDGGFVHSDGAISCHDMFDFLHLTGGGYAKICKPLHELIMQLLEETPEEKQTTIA
PAFAH1B3 FP inh: inhibitors of human PAFAH1B3; recombinant PAFAH1B3, FP-rhodamine probe, fluorescence polarization; actives 0.28% (n = 340,000); inhibition, % at 3.39 µM; Q15102; AID 492972;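 active = inhibition above the screen-wide average of all tested compounds plus 3 SD, cut at about 25% in these data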;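 note: 0% = enzyme with DMSO only and 100% = wells lacking PAFAH1B3 protein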
pPAFAH FP inh: inhibitors of human plasma PAF acetylhydrolase (pPAFAH); Q13093; recombinant pPAFAH, FP-rhodamine probe fluorescence polarization; inhibition, % at 3.39 µM; actives 1.5% (n = 330,000);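 active = inhibition above the mean inhibition across the screen plus 3 SD, cut at about 25% in these data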;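 note: inhibitors block binding of the rhodamine activity-based probe so polarization drops; 0% = enzyme with DMSO and 100% = wells lacking pPAFAH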
Target sequence (Q13093 whole entry, looked up): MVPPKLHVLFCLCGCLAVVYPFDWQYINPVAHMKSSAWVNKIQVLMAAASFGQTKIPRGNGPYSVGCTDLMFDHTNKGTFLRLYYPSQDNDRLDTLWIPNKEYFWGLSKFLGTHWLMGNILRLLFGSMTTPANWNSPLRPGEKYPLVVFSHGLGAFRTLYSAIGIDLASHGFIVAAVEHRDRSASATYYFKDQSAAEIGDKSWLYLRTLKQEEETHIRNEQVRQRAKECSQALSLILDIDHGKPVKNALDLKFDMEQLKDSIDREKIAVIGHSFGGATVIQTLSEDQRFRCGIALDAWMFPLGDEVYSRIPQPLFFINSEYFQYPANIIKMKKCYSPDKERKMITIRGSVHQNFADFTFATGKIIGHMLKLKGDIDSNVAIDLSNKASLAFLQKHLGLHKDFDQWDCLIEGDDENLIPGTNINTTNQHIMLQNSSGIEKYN
PAFAH2 inh: inhibitors of human PAFAH2; recombinant PAFAH2, FP-rhodamine activity probe, fluorescence polarization; actives 0.99% (n = 340,000); AID 492956; inhibition, % at 3.39 µM; Q99487;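 active = inhibition above the mean over all tested compounds plus 3 SD, cut at about 30% in these data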;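 note: inhibitors block probe labeling of enzyme so polarization drops; 0% = enzyme with DMSO and 100% = wells lacking PAFAH2 protein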
* = called active by the depositor; · = no result given. Only some compounds are listed: those with a hit (about 2.7% of all), similar ones and a draw of the others.

SMILES	RBBP9 inhibitor	PAFAH1B2 FP inh	PAFAH1B3 FP inh	pPAFAH FP inh	PAFAH2 inh
CC(C)(C)c1ccc(OCC(=O)NCc2ccco2)c(Br)c1	-3.9	14.6	3.5	28.5*	12.7
N#Cc1ccc(NC(=O)COC(=O)CCNS(=O)(=O)c2ccccc2)cc1	0.7	4.6	2.2	28.5*	0.6
Clc1ccc2c(c1)c1ccccc1n2CN1CCOCC1	-3.5	-0.6	5.0	10.7	9.5
Cc1oc2c(c1C(=O)NCc1cccnc1)C(=O)c1ccccc1C2=O	1.8	·	·	1.0	·
Cc1ccc(N2C(=O)CC(Sc3ccccc3C(=O)O)C2=O)cc1C (stereo unspecified)	-8.7	4.9	-0.1	-1.5	3.3
COc1ccc(C2=NN(c3nc(-c4ccccc4)c(CC(=O)O)s3)C(c3ccco3)C2)cc1 (stereo unspecified)	-1.4	-3.1	-7.3	29.8*	3.2
O=C1C2C3C=CC(C4CC34)C2C(=O)N1/N=C/c1ccc(-c2ccc(F)cc2[N+](=O)[O-])o1 (stereo unspecified)	1.1	2.5	8.9	2.1	1.5
CCN(CC)C(=O)Cn1cc(C(=O)C(=O)N2CCCc3ccccc32)c2ccccc21	0.2	2.0	2.7	2.9	0.5
Cc1ccc(S(=O)(=O)N2CCN(C(=O)N(c3ccccc3)c3ccccc3)CC2)cc1	-7.4	25.7*	3.2	3.7	12.4
COc1ccc(S(=O)(=O)Nc2ccc3c(c2)C(=O)N([C@H](C)CO)C[C@H](C)[C@@H](CN(C)S(=O)(=O)c2cccs2)O3)cc1	·	25.5*	6.6	5.0	7.5
O=C(OCc1ccccc1)/C(=C/c1ccccc1Cl)NC(=O)c1ccco1	·	2.2	-4.4	7.7	-7.4
CCOC(=O)c1ccc2c(c1)C1C=CCC1C(C(=O)O)N2 (stereo unspecified)	6.9	·	·	83.0*	·
O=C(c1ccccc1)c1coc2c1C(=O)c1ccccc1C2=O	-7.7	2.9	28.6*	0.7	47.6*
CCOc1ccc(CCNC(=O)CCNC(=O)c2ccco2)cc1OCC	·	-3.0	2.7	-0.1	9.0
COc1ccc(CNC(=O)CSc2nc3ccc(OC)cc3[nH]2)cc1	·	16.1	3.8	3.0	5.8
O=C(CCNS(=O)(=O)c1ccccc1)OCC(=O)c1ccc(Cl)cc1	·	16.3	1.5	25.6*	1.5
N#Cc1ccc(NC(=S)NC(=O)CCc2ccc(S(=O)(=O)N3CCOCC3)cc2)cc1	-2.1	0.1	0.2	2.6	-3.5
CCCCCCCN=CC1=C(O)CC(c2ccccc2)CC1=O (stereo unspecified)	-15.1	26.3*	6.7	-2.1	-7.0
CCOc1ccc(S(=O)(=O)Nc2ccc(S(=O)(=O)N3CCCC3)cc2)cc1	-7.2	5.7	15.8	3.8	-0.2
COc1ccc(C2=NOC3(CC(=O)N(c4ccc(F)cc4)C3=O)C2)cc1 (stereo unspecified)	-12.2	-3.5	0.2	0.9	-11.8
Cc1cccc(OCC(=O)N(C)CCc2ccccn2)c1	-3.6	6.0	-2.6	0.6	-3.4
CCOC(=O)C1=C(C)N=c2s/c(=C/c3ccco3)c(=O)n2C1c1cccc(OC)c1 (stereo unspecified)	-8.5	·	·	33.5*	·
N#Cc1ccsc1NC(=O)CN1C(=O)NC2(CCCC2)C1=O	·	2.7	8.8	26.7*	16.8
O=C1c2ccc(Cl)cc2S(=O)(=O)c2cccc(C(=O)N3CCN(c4ccc(Cl)cn4)CC3)c21	·	3.6	1.6	8.0	0.0
O=C(Nc1ccc(C(F)(F)F)cc1)c1cc(S(=O)(=O)NCC2COc3ccccc3O2)ccc1F (stereo unspecified)	-24.4	-20.1	-15.9	-20.4	-26.4
SMILES	RBBP9 inhibitor	PAFAH1B2 FP inh	PAFAH1B3 FP inh	pPAFAH FP inh	PAFAH2 inh
Cc1ccc(CCNS(=O)(=O)c2cc3c(cc2C)NC(=O)CO3)cc1	·	24.5*	-2.6	8.7	-7.1
Cc1c(Cc2ccccc2)sc(N)c1C(N)=O	0.0	·	·	28.1*	·
O=C(C=Cc1ccco1)c1ccc2ccccc2c1	·	3.5	7.0	·	-0.5
CC1=NN(c2nc(-c3ccccc3)cs2)C(=O)C1	1.5	9.8	3.8	23.6	20.1
CCCc1cc(=O)oc2cc(C)c(CN3CCCC3)c(O)c12	-5.7	1.8	8.3	24.6*	22.7
C[C@]12CCC[C@H](O1)c1c(cc3c(c1O)C(=O)c1c(O)cc(O)cc1C3=O)O2	·	14.6	18.9	27.0*	30.2*
COc1cccc(OC)c1C(=O)OCC(=O)NCCCc1ccccc1	·	9.3	-2.5	6.3	2.3
COc1cc(-c2nc3sc(C)c(C)c3c(=O)o2)cc(OC)c1OC	·	-1.9	5.5	5.9	-1.6
CCCC(=O)N(c1ccc(F)cc1)C1C=CS(=O)(=O)C1 (stereo unspecified)	-4.1	0.2	8.8	-5.7	3.3
CCN(CC(=O)Nc1ccc(OC)cc1)C(=O)c1cc(S(=O)(=O)N(C)C)ccc1N1CCCC1	·	2.5	10.4	-2.7	3.1
CCCCNc1ccc2c3c(cccc13)C(=O)N(CCCC)C2=O	-0.2	20.6	30.7*	·	34.0*
S=c1[nH]nc(Cc2ccccc2)n1-c1ccc(Cl)cc1	-3.5	28.6*	7.2	4.8	-4.2
CCN1C(=O)[C@H]2[C@@H](c3ccc(-c4cccc(Cl)c4)cc3)N[C@@](C)(C(=O)OC)[C@H]2C1=O	·	-1.7	0.0	33.9*	-10.3
COC(=O)C(Cc1ccccc1)NC(=O)CCC(=O)NC(C)CCc1ccccc1 (stereo unspecified)	·	26.9*	2.2	1.2	-5.1
Cc1cccc(N2CC(C(=O)O)CC2=O)c1 (stereo unspecified)	8.1	-4.7	3.5	1.8	-3.8
N#Cc1c(Nc2ccccc2)c(C=NCCN2CCOCC2)c[nH]c1=O	-7.5	3.1	3.3	29.0*	-0.4
Cn1/c(=N/N=C/c2ccccn2)sc2ccccc21	-5.0	·	·	·	·
COc1cc(C2(c3ccc(O)c(OC)c3)C(=O)Nc3c(Br)cc(Br)cc32)ccc1O	·	24.9*	7.4	1.2	6.3
Cc1ccc(OCCNS(=O)(=O)c2ccc(Cl)cc2)cc1	·	24.5*	5.4	3.2	8.5
Cc1[nH]c2ccccc2c1/C=N/NC(=O)c1ccccc1	·	5.3	4.4	8.1	4.7
O=C(Nc1ccc(F)cc1)Nc1ccc(N2CCCC2)c(S(=O)(=O)Nc2ccccc2Cl)c1	-19.2	-5.6	-7.0	24.7*	-24.1
CSc1ccc(CCNC(=O)c2ccc(CS(=O)Cc3ccc(Cl)cc3)o2)cc1 (stereo unspecified)	·	6.4	3.8	29.9*	-2.2
CC(C)[C@H](N)c1nnc(SCc2ccc(Cl)cc2)o1	-4.1	34.2*	6.5	-1.3	-6.3
COc1cc(/C=C(\C#N)c2nc3ccccc3s2)cc([N+](=O)[O-])c1O	-2.5	28.8*	42.3*	·	54.7*
Cc1cccc(NC(=S)NC2CC3CCCC(C2)N3Cc2ccccc2)c1C (stereo unspecified)	3.0	2.0	2.8	1.9	-3.1
O=C(Nc1cccc([N+](=O)[O-])c1)c1cc2ccccc2cc1O	-4.7	3.2	0.7	33.9*	-3.6
Cc1cccc(C(=O)O/N=C(\c2ccccc2)c2cccnc2)c1	-9.1	13.8	3.2	30.0*	71.7*

Bioassay records (PubChem)
